The values that follow come from PubChem BioAssay AID463191 (Sanford-Burnham Center for Chemical Genomics, 2010).

This assay relates to AML12 mouse hepatocytes, BODIPY lipid droplet imaging. The assay is described as follows: hepatocyte lipid droplet accumulation inhibitors, dose response, imaging, AML12 mouse hepatocytes, high-content (AID 463191). The settings on record: cells loaded with 100 µM oleic acid. A digest of the protocol:
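Test system: AML12 mouse hepatocyte cell line, lipid droplet imaging. Compound: Seven-point series from 32 to 0.5 µM, 0.32% DMSO. Incubation: cells grown about 20 h at 37 °C, then overnight compound exposure.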

In general, IC50 refers to the concentration at which inhibition is half-maximal.

Molecules are shown by their SMILES. Active and inactive are the calls of the source.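 The calls were made as follows: active = compounds whose mean IC50 across repeat dose response tests falls below a set limit; inactive = the rest.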

Regarding `COc1ccc(C(C(=O)NC(C)(C)C)N(Cc2cccs2)C(=O)CCC(=O)Nc2cc(C)on2)cc1` (configuration not stated), the concentration for half-maximal inhibition (IC50) was 4.16 µM.
On to `Cc1sc(NC(=O)Cc2ccc3c(c2)OCO3)nc1-c1ccc2c(c1)CCN2C(=O)c1ccccc1F`, for which the IC50 was 1.79 µM.
In the case of `COc1ccc(C(C(=O)NC(C)(C)C)N(Cc2ccc(C)cc2)C(=O)CCC(=O)Nc2cc(C)on2)cc1` (configuration not stated), the IC50 is 2.3 µM.
Regarding `COc1ccc(NC(=O)CCC(=O)Nc2cc(OC)c(NC(=O)c3cccs3)cc2OC)cc1`, the half-maximal inhibitory concentration (IC50) is 0.71 µM.
Turning to `O=C(CSCC(=O)N1CCCc2ccccc21)Nc1nc(-c2ccccc2)cs1`, the IC50 is 4.24 µM.
The result for `CCOc1ccc(CCNC(=O)CS(=O)Cc2nc(-c3ccc(OC)c(OC)c3)oc2C)cc1OCC` (configuration not stated) reads 7.64 µM (inactive).
In the case of `COc1ccc(-c2csc(NC(=O)c3ccc(OCC(=O)N4CCOCC4)c(OC)c3)n2)cc1`, the IC50 was 0.782 µM.
For the compound `CCOc1ccc(CCNC(=O)CS(=O)Cc2nc(-c3ccc(OC)cc3)oc2C)cc1OCC` (configuration not stated), the IC50 is 2.11 µM.
As to `COc1ccc(C(=O)NC2CCCc3c2cnn3-c2cccc(C)c2C)o1` (configuration not stated), the IC50 was 2.56 µM.
In the case of `COc1ccccc1CNS(=O)(=O)c1ccc2c(c1)CC(C)N2C(=O)C1CCC1` (configuration not stated), the IC50 is 0.68 µM.
For `CCN(CC(=O)Nc1ccccc1C(F)(F)F)C(=O)c1cc(-c2cccs2)nn1-c1ccccc1`, the IC50 was 2.03 µM.
Consider `CC(C)OC(=O)/C(=C/c1ccc2c(c1)c1ccccc1n2C)NC(=O)c1ccccc1`, for which the IC50 was 1.8 µM.
The figure for `COC(=O)/C(=C/c1ccc2c(c1)c1ccccc1n2C)NC(=O)c1ccccc1` is 4.24 µM; for `COc1ccc(CN(C)C(=O)CNC(=O)Cc2cccc3ccccc23)c(OC)c1OC` it is 4.55 µM.
As for `C=CCOc1ccc(-c2nc3c(c(=O)[nH]c(=O)n3Cc3ccccc3)n2CCCOC)cc1`, the IC50 was 2.98 µM.
For the compound `COCc1ccc(C(=O)NC2CCCc3c2cnn3-c2ccc(C)c(C)c2)o1` (configuration not stated), the half-maximal inhibitory concentration (IC50) was 2.44 µM.
As to `CCCOc1ccc(/C=N/Nc2ccccc2[N+](=O)[O-])c(OCCC)c1`, the IC50 was < 0.5 µM.
On to `CCOc1ccc(NC(=O)CCSc2nc3c(c(CC)c2C#N)C(=O)CC(C)(C)C3)cc1`, for which the IC50 was 1.77 µM.
The result for `CCOc1ccc(CCNC(=O)CCNS(=O)(=O)c2ccc(Br)cc2)cc1OCC` reads 3.65 µM; that for `CCCCc1ccc(NC(=O)CSc2nnc(C)c(=O)n2N)cc1`, 1.27 µM; that for `COc1ccc(C(C(=O)NC(C)(C)C)N(Cc2ccccc2)C(=O)CCC(=O)Nc2cc(C)on2)cc1` (configuration not stated), 8.98 µM (inactive).
As for `CCOc1ccc(CCNC(=O)CS(=O)Cc2nc(-c3ccccc3C)oc2C)cc1OCC` (configuration not stated), the IC50 is 5.36 µM (inactive).
The figure for `c1cc2c(cc1-c1csc(NNC3=NCCCCC3)n1)OCCO2` is 1.07 µM; for `CC(=O)c1cccc(N=Nc2c(-c3ccccc3)[nH]n(-c3ccccc3)c2=O)c1` it is 0.633 µM.
Consider `COc1cccc(NC(=O)CSc2nc3ccccc3nc2N2CCCC2)c1`, for which the IC50 is 5.26 µM (inactive).
The figure for `CCCCNC(=O)c1ccc2c(c1)N(C)C(=O)c1ccccc1S2` is 6.88 µM (inactive).
Consider `COc1ccc(NC(=O)[C@H](C)NC(=O)[C@@H]2Cc3ccccc3CN2C(=O)OC(C)(C)C)cc1`, for which the IC50 is 7.12 µM (inactive).
For the compound `CC(C)COc1cccc(-c2cc(C(=O)Nc3ccon3)c3ccccc3n2)c1`, the IC50 was 3.83 µM.
Consider `CCOc1ccc(CCNC(=O)COC(=O)/C=C/c2ccc(C)o2)cc1OCC`, for which the IC50 was 7.62 µM (inactive).
For `Cc1ccc(-n2nc3c(=O)n(C(C)C(=O)NCCc4cccs4)nc(C)c3c2C)cc1` (configuration not stated), the IC50 is 3.22 µM.
The figure for `CCOc1ccccc1NC(=O)CCCNC(=O)c1ccc(Cl)cc1` is 10.7 µM (inactive); for `C/C(=N\Nc1ccc(S(=O)(=O)Nc2ccccc2)cc1[N+](=O)[O-])c1ccc(N2CCOCC2)cc1` it is 1.28 µM; for `COc1ccc(CCNC(=O)[C@H](C)N2C(=O)N3CCc4c([nH]c5ccccc45)[C@@]3(C)C2=O)cc1OC` it is 1.78 µM.
The result for `CCOC(=O)N1CCN(C(=O)CSCC(=O)Nc2nc(-c3ccc(-c4ccccc4)cc3)cs2)CC1` reads 14.2 µM (inactive); that for `CCc1ccc(NC(=O)CSc2nnc(C)c(=O)n2N)cc1`, 1.48 µM; that for `COc1ccc(OC)c(NC(=O)Cc2coc3ccc4ccccc4c23)c1`, 11.4 µM (inactive).
The result for `CCOc1ccc(CCNC(=O)CCNC(=O)c2ccccc2Cl)cc1OCC` reads 5.88 µM (inactive); that for `CCCCCCn1c(N2CCN(c3ccccc3)CC2)nc2c1c(=O)[nH]c(=O)n2C`, 2.46 µM; that for `O=C(Nc1nc(-c2ccc(-c3ccccc3)cc2)cs1)C1CCCO1` (configuration not stated), 2.23 µM.
Regarding `CCOc1ccc(CCNC(=O)c2ccc3ccccc3n2)cc1OCC`, the IC50 is 1.31 µM.
With `CC(C)c1ccc(NC(=O)CSc2nc3ccccc3nc2N2CCCC2)cc1`, the IC50 was 2.08 µM.
Turning to `CCOc1ccc(C(=O)OCC(=O)Nc2cc(C)on2)cc1OCC`, the IC50 was 1.8 µM.
The result for `CCN(CC)c1ccc(NC(=O)CCc2nnc3ccc(N4CCCC4)nn23)c(C)c1` reads 2.35 µM; that for `O=C1C(NS(=O)(=O)c2cccs2)=C(N2CCN(c3cccc(C(F)(F)F)c3)CC2)C(=O)c2ccccc21`, 0.751 µM.
Consider `CC(Sc1nnc(Nc2ccccc2)s1)C(=O)Nc1nc(-c2ccccc2)cs1` (configuration not stated), for which the IC50 is 5.77 µM (inactive).
As for `O=C(Cc1coc2ccc3ccccc3c12)NC1CCCc2ccccc21` (configuration not stated), the IC50 is 4.39 µM.
Turning to `CCOc1ccc(CCNC(=O)CCS(=O)(=O)c2ccc(C)cc2)cc1OCC`, the IC50 is 1.85 µM.
In the case of `Cc1cc(C(=O)NC2CCCc3c2cnn3-c2ccc(C)c(C)c2)nc(C)n1` (configuration not stated), the IC50 is 2.81 µM.
As for `CCOc1ccc(CCNC(=O)CN2C(=O)c3cccnc3Oc3ccc(C)cc32)cc1OCC`, the half-maximal inhibitory concentration (IC50) is < 0.5 µM.
The figure for `CCOc1ccc(CCNC(=O)CCS(=O)(=O)c2ccc(OC)cc2)cc1OCC` is 2.72 µM; for `CCCC1(c2ccccc2)NC(=O)N(CC(=O)Nc2cc(C)ccc2OC)C1=O` (configuration not stated) it is > 32 µM (inactive).
On to `Cc1ccc(CNC(=O)c2ccc(N3CCC4(CC3)CC(c3ccccc3)=NO4)c(N)c2)cc1`, for which the IC50 is 3.45 µM.
`Cc1cc(C)cc(NC(=O)CCC(=O)Nc2cc(C)on2)c1`: the IC50 is 7.62 µM (inactive).
The result for `CCOc1ccc(CN(C)C(=O)CNC(=O)c2ccc3ccccc3c2)cc1OC` reads 0.809 µM; that for `CCCCN(C(=O)CCC(=O)Nc1cc(C)on1)C(C(=O)NC1CCCC1)c1ccc(OCC)cc1` (configuration not stated), 4.07 µM; that for `CCn1cc(CCCC(=O)NCc2cccc(OC)c2)c2ccccc21`, 6.43 µM (inactive).
In the case of `Cc1cc(C(=O)NC2CCCc3c2cnn3-c2cccc(C)c2C)c(C)o1` (configuration not stated), the IC50 was 2.23 µM.
The result for `CCOc1ccc(CCNC(=O)CN2CCN(Cc3ccccc3C)C2=O)cc1OCC` reads 0.924 µM.
On to `Cc1cccc(C(C(=O)NC2CCCC2)N(C(=O)c2csnn2)C2CCCC2)c1` (configuration not stated), for which the IC50 is 23.9 µM (inactive).
Take `CC1Cc2cc(S(=O)(=O)NCCC(=O)N(C)Cc3ccccc3)ccc2N1C(=O)C1CC1` (configuration not stated): the IC50 was 7.52 µM (inactive).
The result for `CCc1nn2c(N3CCOCC3)cc(C)nc2c1-c1ccc(F)cc1` reads < 0.5 µM; that for `CCOc1ccc(CCNC(=O)CSc2cc(=O)n(C)c3ccccc23)cc1OCC`, 0.823 µM; that for `CCOc1ccc(C(C)NC(=O)Cc2ccccc2F)cc1OCC` (configuration not stated), 6.25 µM (inactive).
On to `CCOC(=O)c1ccc(S(=O)(=O)NCC(c2ccc(N(C)C)cc2)c2c[nH]c3ccccc23)cc1` (configuration not stated), for which the IC50 was 0.927 µM.
For the compound `COc1ccc(CCNC(=O)c2cc3c(F)cccc3s2)cc1OC`, the IC50 is 5.42 µM (inactive).
`CCc1ccc(NC(=O)CSc2nc3ccccc3nc2N2CCCC2)cc1`: the IC50 was 1.94 µM.
Consider `COc1ccc(C(C(=O)NC2CCCC2)N(CCC(C)C)C(=O)CCC(=O)Nc2cc(C)on2)cc1` (configuration not stated), for which the IC50 was 5.9 µM (inactive).
Consider `COc1ccc(C(=O)CCC(=O)NCCc2c[nH]c3ccccc23)cc1OC`, for which the IC50 is 2.12 µM.
With `COc1cc(NC(=O)c2cccs2)c(OC)cc1NC(=O)CCC(=O)Nc1ccc2ncccc2c1`, the IC50 is 2.23 µM.
The result for `CCC(C)(C)NC(=O)C(c1ccc(OC)cc1)N(Cc1cccs1)C(=O)CCC(=O)Nc1cc(C)on1` (configuration not stated) reads 2.24 µM.
Take `COC(=O)/C(=C\c1ccc2c(c1)c1ccccc1n2C)NC(=O)c1ccccc1`: the concentration for half-maximal inhibition (IC50) is 3.3 µM.
As to `CCOc1ccc(CCNC(=O)COc2cc(=O)n(C)c3ccccc23)cc1OCC`, the half-inhibitory concentration (IC50) is 3.95 µM.
As to `CCOc1ccc(CCNC(=O)CCC(=O)N2CCOc3ccccc32)cc1OCC`, the IC50 was 0.83 µM.
For the compound `CCOc1ccccc1Nc1nnc(SC(C)C(=O)Nc2nc(-c3ccccc3)cs2)s1` (configuration not stated), the IC50 is 1.25 µM.
As to `CCOc1ccc(CCNC(=O)CCC(=O)N2CCSc3ccccc32)cc1OCC`, the IC50 is < 0.5 µM.
Turning to `CCc1c(C#N)c(SCCC(=O)Nc2ccc(OC)cc2)nc2c1C(=O)CC(C)(C)C2`, the IC50 is 5.31 µM (inactive).
Take `CCOc1ccc(CCNC(=O)C2CC(=O)N(Cc3ccc(OC)cc3)C2)cc1OCC` (configuration not stated): the IC50 is 3.81 µM.
The result for `CC(C)(C)c1ccc(-c2csc(NNC3=NCCCCC3)n2)cc1` reads 2.09 µM; that for `CC(=O)Nc1ccc(-c2csc(NC(=O)Cc3ccccc3F)n2)cc1`, 5.1 µM (inactive).
On to `COc1ccc(Cl)cc1NC(=O)CN(C)C(=O)CCCc1c[nH]c2ccccc12`, for which the IC50 is 2.3 µM.
The figure for `Cc1ccc(CNC(=O)c2ccc(N3CCC4(CC3)CC(c3ccccc3)=NO4)c(NC(=O)c3ccc(Br)cc3)c2)cc1` is < 0.5 µM; for `CCOc1cc2c(cc1OCC)C(c1ccccc1)N(c1ccccc1)C(=O)C2` (configuration not stated) it is 0.973 µM.
As to `COCCCn1c(SCC(=O)Nc2ccc(NC(=O)c3ccco3)c(OC)c2)nc2ccccc2c1=O`, the IC50 is 1.85 µM.
Take `CCCc1ccc(-c2csc(NC(=O)Cc3cccs3)n2)cc1`: the IC50 is 1.48 µM.
Consider `CCOc1ccc(CCNC(=O)c2cccs2)cc1OCC`, for which the IC50 is 2.35 µM.
In the case of `Cc1ccc(-n2nc3c(=O)n(C(C)C(=O)NCCC4=CCCCC4)nc(C)c3c2C)cc1` (configuration not stated), the concentration for half-maximal inhibition (IC50) is 3.87 µM.
For `CCOc1ccccc1NC(=O)N1CCCC1C(=O)Nc1ccc(-n2cnnn2)c(C)c1` (configuration not stated), the half-inhibitory concentration (IC50) is 1.42 µM.
